For 15 compounds, inhibition results are on record in ChEMBL document CHEMBL1139931, “Synthesis and structure-activity relationships of novel pyrimido[1,2-b]indazoles as potential anticancer agents against A-549 cell lines” (2007).

As a reminder, the inhibition is the relative decrease from the control value, in per cent.

This test has as its system A549. The test is described as follows: Anticancer activity against human A549 cells at 1 nM after 12 hrs. In kind it is functional. As to conditions: A549, 12 h. The method in brief: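 A-549 cells seeded at 10,000 cells/well in 96-well plates, recovered overnight in 5% CO2, then exposed 12 h to compound at 1 nM/ml (in 1% DMSO in PBS). MTT added from a 5 mg/ml PBS stock, 5 h at 37 °C, medium removed, formazan dissolved in DMSO for 5 min at 37 °C. Growth inhibition read at 550 nm; duplicate runs.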

The structures appear in SMILES notation.

With `N#Cc1c(-c2ccccc2)cc(C(F)(F)F)c2c1nn1c(C(F)(F)F)cc(C(F)(F)F)nc21`, at 0.001 µM the inhibition was 4.54%. Compound `Cc1cc(C(F)(F)F)n2nc3c(C#N)c(C(F)(F)F)cc(-c4ccccc4)c3c2n1` had an inhibition at 0.001 µM of 6.44%. The figure for `CCOC(=O)c1cnc2c3c(C(F)(F)F)cc(-c4ccccc4)c(C#N)c3nn2c1N` is 10.7%.

Take `CCOC(=O)c1cnc2c3c(-c4ccccc4)cc(C(F)(F)F)c(C#N)c3nn2c1N`: at 0.001 µM the inhibition was 11%. Turning to `N#Cc1c(C(F)(F)F)cc(-c2ccccc2)c2c1nn1c(-c3ccccc3)cc(-c3ccccc3)nc21`, the inhibition at 0.001 µM came out at 5.96%. With `Cc1cc(=O)n2nc3c(C#N)c(C(F)(F)F)cc(-c4ccccc4)c3c2[nH]1` the figure was 0.44%. `Cc1ccc(-c2cc(C(F)(F)F)n3nc4c(C#N)c(C(F)(F)F)cc(-c5ccccc5)c4c3n2)cc1` returned an inhibition at 0.001 µM of 6.77%. The figure for `Cc1cc(-c2ccccc2)nc2c3c(C(F)(F)F)cc(-c4ccccc4)c(C#N)c3nn12` is 13.3%; for `Cc1cc(C)n2nc3c(C#N)c(-c4ccccc4)cc(C(F)(F)F)c3c2n1` it is 3.74%. The figure for `N#Cc1c(C(F)(F)F)cc(-c2ccccc2)c2c1nn1c(C(F)(F)F)cc(C(F)(F)F)nc21` is 10.2%; for `N#Cc1c(C(F)(F)F)cc(-c2ccccc2)c2c1nn1c(C(F)(F)F)cc(-c3ccccc3)nc21` it is 8.9%; for `CCOC(=O)c1cnc2c3c(-c4ccccc4)cc(C(F)(F)F)c(C#N)c3nn2c1O` it is 8.24%. `N#Cc1c(-c2ccccc2)cc(C(F)(F)F)c2c1nn1c(C(F)(F)F)cc(-c3ccccc3)nc21`: the inhibition at 0.001 µM is 16.2%. As for `Cc1cc(-c2ccccc2)n2nc3c(C#N)c(C(F)(F)F)cc(-c4ccccc4)c3c2n1`, the inhibition at 0.001 µM turned out to be 4.8%.

For the compound `COc1cc([C@@H]2c3cc4c(cc3[C@@H](O[C@@H]3O[C@@H]5CO[C@@H](C)O[C@H]5[C@H](O)[C@H]3O)[C@H]3COC(=O)[C@H]23)OCO4)cc(OC)c1O` [ETOPOSIDE], 0.001 µM produced 1.15% inhibition.
